Laboratory results as given in publication PMC7003739 (Clinical Pharmacology in Drug Development, 2019).
Marks after values point to notes of the source that are not given here.

Key:
Safety and tolerability = format: in vivo, human
Method in brief: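 Healthy Japanese volunteers (Cohort B) were randomised 3:1 to a single oral 15 mg test compound dose or matching placebo on day 1, then 15 mg BID for 5 days (single dose on the last day) or placebo. Adverse events (intensity and treatment relatedness), clinical observations and vital signs were monitored throughout. ECG was done at specified post-dose times. Physical examination was on day 0 and 72 h after the final dose.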

[1] = Plasma PK after single and multiple doses; format: in vivo, human; conditions: Japanese, Cohort B; for AUCτ, arithmetic mean (SD) / AUCτ, geometric mean (%CV): τ 12 hours
[2] = 15 mg BID over 14 days, healthy volunteers; cited from earlier work
Urinary PK = format: in vivo, human; conditions: for Ae6, arithmetic mean (SD) / Ae12, arithmetic mean (SD) / Ae24%, arithmetic mean (SD) / CLR, arithmetic mean (SD) / CLR, geometric mean (%CV) / CLR, median: Cohort A
[3] = humans; cited from earlier work
[4] = Plasma PK after single oral doses; format: in vivo, human; conditions: for AUCinf, arithmetic mean (SD) / AUCinf, geometric mean (%CV) / Cmax, arithmetic mean (SD) / Cmax, geometric mean (%CV) / tmax, median (range) / t½, arithmetic mean (SD): n=6; for tmax, J‐W difference of median: Japanese‐Western
Method in brief: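 Healthy Japanese and Western volunteers took single oral doses of 1, 5 and 30 mg or placebo with 240 mL water on days 1, 4 and 7, with a 2-day washout. Heparinized blood was taken predose and at 0.25–48 h, centrifuged within 30 min at 4°C, and the plasma frozen at –20°C. Assay was LC-MS/MS (0.100–350 ng/mL), with values below the quantification limit set to zero. Japanese/Western geometric mean ratios came from log-scale ANOVA.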

[5] = Cohort B Japanese, 15 mg BID, N=6
[6] = day 8 multiple dose 15 mg BID for 5 days, n=6
[7] = Japanese, Cohort B, single 15 mg dose
[8] = Japanese, single oral 1 mg, n=6
[9] = Japanese, single oral 5 mg, n=5
[10] = Japanese, single oral 5 mg, n=6
[11] = Japanese, single oral 30 mg, n=6
[12] = Western, single oral 30 mg, n=6
[13] = Japanese, single oral 1 mg, Cohort A
[14] = Japanese, single oral 5 mg, Cohort A
[15] = Japanese, single oral 30 mg, Cohort A
[16] = Western, single oral 1 mg, Cohort A
[17] = Western, single oral 5 mg, Cohort A
[18] = Western, single oral 30 mg, Cohort A

C[C@@H]1CCN(C(=O)CC#N)C[C@@H]1N(C)c1ncnc2[nH]ccc12 [tofacitinib]
Constipation, n (all causality) (Safety and tolerability; [5]): 1 | Hunger, n (all causality) (Safety and tolerability; [5]): 2 | Skin irritation, n (all causality) (Safety and tolerability; [5]): 1 | adverse events of moderate intensity: skin irritation, events (Safety and tolerability; Cohort B, single dose 15 mg, not considered related to study treatment): 1 | renal function (individual creatinine levels) following repeat administration (Safety and tolerability; Japanese, Cohort B, 15 mg BID): renal function remained unaffected | changes in vital signs or ECG measurements (Safety and tolerability; whole study): no clinically significant changes | clinically significant laboratory abnormalities (Safety and tolerability; whole study): no volunteers had clinically significant laboratory abnormalities | serious adverse events or deaths (Safety and tolerability; whole study, Cohorts A and B): No serious adverse events or deaths were reported | drug accumulation upon repeat dosing ([1]; 15 mg BID): negligible drug accumulation | time to steady state plasma concentration ([1]; 15 mg BID for 5 days): ≤ 24 h | AUCinf, arithmetic mean (SD) ([1]; day 1 single dose 15 mg, n=6): 417 (133) ng ⋅ h/mL | AUCinf, geometric mean (%CV) ([1]; day 1 single dose 15 mg, n=6): 399 (32) ng ⋅ h/mL | Cmax, arithmetic mean (SD) ([1]; day 1 single dose 15 mg, n=6): 149 (50.6) ng/mL | Cmax, geometric mean (%CV) ([1]; day 1 single dose 15 mg, n=6): 141 (34) ng/mL | tmax, median (range) ([1]; day 1 single dose 15 mg, n=6): 0.75 (0.50‐1.00) h | t½, arithmetic mean (SD) ([1]; day 1 single dose 15 mg, n=6): 3.14 (0.672) h | AUCτ, arithmetic mean (SD) ([1]; day 1 single dose 15 mg, n=6): 403 (128) ng ⋅ h/mL | AUCτ, geometric mean (%CV) ([1]; day 1 single dose 15 mg, n=6): 387 (32) ng ⋅ h/mL | Cmax, arithmetic mean (SD) [1, 6]: 143 (45.9) ng/mL | Cmax, geometric mean (%CV) [1, 6]: 136 (32) ng/mL | tmax, median (range) [1, 6]: 0.75 (0.50‐1.00) h | t½, arithmetic mean (SD) [1, 6]: 3.28 (0.544) h | AUCτ, arithmetic mean (SD) [1, 6]: 457 (116) ng ⋅ h/mL | AUCτ, geometric mean (%CV) [1, 6]: 445 (25) ng ⋅ h/mL | effect on glomerular filtration rate [2]: did not alter the glomerular filtration rate | CLR reduction after multiple‐dose vs single‐dose administration, average (Urinary PK; Japanese, Cohort B, 15 mg): 24% | CLR, geometric mean [SD] (Urinary PK; Japanese, Cohort B, multiple dose 15 mg BID): 120 mL/min | Ae24%, arithmetic mean (SD) percentage of unchanged tofacitinib excreted in urine 24 hours after dose (Urinary PK; [7]): 27.1% | CLR, geometric mean [SD] (Urinary PK; [7]): 158 mL/min | Mean CLR decrease with increasing dose (Urinary PK; Japanese, single doses 1 to 30 mg (162 to 148 mL/min)): 8.6% | Ae6, arithmetic mean (SD) (Urinary PK; [8]): 0.191 (0.0469) mg | Ae12, arithmetic mean (SD) (Urinary PK; [8]): 0.215 (0.0527) mg | Ae24%, arithmetic mean (SD) (Urinary PK; [8]): 22.0% | CLR, arithmetic mean (SD) (Urinary PK; [8]): 166 (45.2) mL/min | CLR, geometric mean (%CV) (Urinary PK; [8]): 162 (27) mL/min | CLR, median (Urinary PK; [8]): 144 mL/min | Ae24%, arithmetic mean (SD) (Urinary PK; Japanese, single oral 1 mg, n=6, listed as Tofacitinib): 22.0 (5.34) % | Ae12, arithmetic mean (SD) (Urinary PK; [9]): 0.995 ^c (0.367) mg | Ae24%, arithmetic mean (SD) (Urinary PK; [9]): 20.4% | CLR, geometric mean (%CV) (Urinary PK; [9]): 134 ^c (25) mL/min | Ae24%, arithmetic mean (SD) (Urinary PK; Japanese, single oral 5 mg, n=5, listed as Tofacitinib): 20.4 ^c (7.51) % | Ae6, arithmetic mean (SD) (Urinary PK; [10]): 0.890 (0.327) mg | CLR, arithmetic mean (SD) (Urinary PK; [10]): 137 (33.8) mL/min | CLR, median (Urinary PK; [10]): 136 mL/min | Ae6, arithmetic mean (SD) (Urinary PK; [11]): 5.59 (0.832) mg | Ae12, arithmetic mean (SD) (Urinary PK; [11]): 6.46 (0.791) mg | Ae24%, arithmetic mean (SD) (Urinary PK; [11]): 22.5% | CLR, arithmetic mean (SD) (Urinary PK; [11]): 153 (41.8) mL/min | CLR, geometric mean (%CV) (Urinary PK; [11]): 148 (27) mL/min | CLR, median (Urinary PK; [11]): 149 mL/min | Ae24%, arithmetic mean (SD) (Urinary PK; Japanese, single oral 30 mg, n=6, listed as Tofacitinib): 22.5 (3.00) % | Mean CLR decrease with increasing dose (Urinary PK; Western, single doses 1 to 30 mg (160 to 124 mL/min)): 22.5% | Ae24%, arithmetic mean (SD) (Urinary PK; Western, single oral 1 mg, n=5): 21.2% | CLR, geometric mean (%CV) (Urinary PK; Western, single oral 1 mg, n=5): 160 ^c (11) mL/min | Ae24%, arithmetic mean (SD) (Urinary PK; Western, single oral 1 mg, n=5, listed as Tofacitinib): 21.2 ^c (0.865) % | Ae6, arithmetic mean (SD) (Urinary PK; Western, single oral 1 mg, n=6): 0.169 (0.0128) mg | Ae12, arithmetic mean (SD) (Urinary PK; Western, single oral 1 mg, n=6): 0.199 (0.0127) mg | CLR, arithmetic mean (SD) (Urinary PK; Western, single oral 1 mg, n=6): 161 (17.7) mL/min | CLR, median (Urinary PK; Western, single oral 1 mg, n=6): 158 mL/min | Ae12, arithmetic mean (SD) (Urinary PK; Western, single oral 5 mg, n=5): 0.919 ^c (0.265) mg | Ae24%, arithmetic mean (SD) (Urinary PK; Western, single oral 5 mg, n=5): 19.9% | CLR, geometric mean (%CV) (Urinary PK; Western, single oral 5 mg, n=5): 136 ^c (29) mL/min | Ae24%, arithmetic mean (SD) (Urinary PK; Western, single oral 5 mg, n=5, listed as Tofacitinib): 19.9 ^c (5.15) % | Ae6, arithmetic mean (SD) (Urinary PK; Western, single oral 5 mg, n=6): 0.744 (0.224) mg | CLR, arithmetic mean (SD) (Urinary PK; Western, single oral 5 mg, n=6): 141 (40.6) mL/min | CLR, median (Urinary PK; Western, single oral 5 mg, n=6): 148 mL/min | Ae6, arithmetic mean (SD) (Urinary PK; [12]): 4.15 (1.11) mg | Ae12, arithmetic mean (SD) (Urinary PK; [12]): 5.63 (1.28) mg | Ae24%, arithmetic mean (SD) (Urinary PK; [12]): 19.8% | CLR, arithmetic mean (SD) (Urinary PK; [12]): 127 (30.1) mL/min | CLR, geometric mean (%CV) (Urinary PK; [12]): 124 (24) mL/min | CLR, median (Urinary PK; [12]): 127 mL/min | Ae24%, arithmetic mean (SD) (Urinary PK; Western, single oral 30 mg, n=6, listed as Tofacitinib): 19.8 (4.11) % | percentage of unchanged tofacitinib excreted in urine (Urinary PK; over 24 hours after single‐dose administration, across doses and ethnicities): approximately 20% | contribution of renal clearance to clearance [3]: approximately 30% | differences in systemic exposure (Cmax, AUCinf) between Japanese and Western volunteers ([4]; 1, 5, 30 mg single doses, analysis of variance): No significant differences | AUCinf, arithmetic mean (SD) [4, 13]: 22.8 (6.37) ng ⋅ h/mL | AUCinf, geometric mean (%CV) [4, 13]: 22.0 (28) ng ⋅ h/mL | Cmax, arithmetic mean (SD) [4, 13]: 7.38 (1.05) ng/mL | Cmax, geometric mean (%CV) [4, 13]: 7.32 (14) ng/mL | tmax, median (range) [4, 13]: 0.75 (0.50‐2.00) h | t½, arithmetic mean (SD) [4, 13]: 1.96 (0.240) h | AUCinf, arithmetic mean (SD) [4, 14]: 114 (25.5) ng ⋅ h/mL | AUCinf, geometric mean (%CV) [4, 14]: 111 (22) ng ⋅ h/mL | Cmax, arithmetic mean (SD) [4, 14]: 43.1 (15.0) ng/mL | Cmax, geometric mean (%CV) [4, 14]: 41.3 (35) ng/mL | tmax, median (range) [4, 14]: 0.50 (0.50‐1.00) h | t½, arithmetic mean (SD) [4, 14]: 2.49 (0.570) h | AUCinf, arithmetic mean (SD) [4, 15]: 775 (203) ng ⋅ h/mL | AUCinf, geometric mean (%CV) [4, 15]: 754 (26) ng ⋅ h/mL | Cmax, arithmetic mean (SD) [4, 15]: 324 (82.7) ng/mL | Cmax, geometric mean (%CV) [4, 15]: 315 (25) ng/mL | tmax, median (range) [4, 15]: 0.50 (0.50‐1.00) h | t½, arithmetic mean (SD) [4, 15]: 3.14 (0.497) h | tmax, J‐W difference of median ([4]; single oral 1 mg, Cohort A): 0.00 h | tmax, J‐W difference of median ([4]; single oral 5 mg, Cohort A): 0.00 h | tmax, J‐W difference of median ([4]; single oral 30 mg, Cohort A): 0.00 h | AUCinf, arithmetic mean (SD) [4, 16]: 22.9 (2.52) ng ⋅ h/mL | AUCinf, geometric mean (%CV) [4, 16]: 22.8 (11) ng ⋅ h/mL | Cmax, arithmetic mean (SD) [4, 16]: 7.53 (1.69) ng/mL | Cmax, geometric mean (%CV) [4, 16]: 7.36 (22) ng/mL | tmax, median (range) [4, 16]: 0.75 (0.50‐1.00) h | t½, arithmetic mean (SD) [4, 16]: 2.14 (0.210) h | AUCinf, arithmetic mean (SD) [4, 17]: 120 (16.8) ng ⋅ h/mL | AUCinf, geometric mean (%CV) [4, 17]: 119 (14) ng ⋅ h/mL | Cmax, arithmetic mean (SD) [4, 17]: 36.0 (9.78) ng/mL | Cmax, geometric mean (%CV) [4, 17]: 34.9 (27) ng/mL | tmax, median (range) [4, 17]: 0.50 (0.50‐2.00) h | t½, arithmetic mean (SD) [4, 17]: 2.85 (0.691) h | AUCinf, arithmetic mean (SD) [4, 18]: 797 (131) ng ⋅ h/mL | AUCinf, geometric mean (%CV) [4, 18]: 788 (16) ng ⋅ h/mL | Cmax, arithmetic mean (SD) [4, 18]: 269 (47.9) ng/mL | Cmax, geometric mean (%CV) [4, 18]: 265 (18) ng/mL | tmax, median (range) [4, 18]: 0.50 (0.50‐1.00) h | t½, arithmetic mean (SD) [4, 18]: 3.50 (0.349) h | geometric mean Cmax in Japanese higher than in Western volunteers ([4]; single 5 and 30 mg doses, Cohort A): approximately 19% | increase of systemic exposure with dose ([4]; single oral doses 1, 5, 30 mg): approximately dose‐proportional
